Twelve molecules from ChEMBL document CHEMBL4765371, “Synthesis and evaluation of Na/K-ATP-ase inhibiting and cytotoxic in vitro activities of oleandrigenin and its selected 17β-(butenolidyl)- and 17β-(3-furyl)- analogues” (Eur J Med Chem, 2020) can be followed below.

Molecules are shown by their SMILES. pIC50: −log10 of the molar value. Activity calls are given as the source filed them. The rule behind the calls is not given here.

In general, pIC50 refers to the negative decadic logarithm of the IC50, by convention in mol/L.

The subject of assay [1] is HeLa. The experiment in a line: Induction of cell cycle arrest in human HeLa cells assessed as increase in accumulation at S phase at 1 to 10 uM incubated for 24 hrs by PI staining based flow cytometry analysis. To be noted: dose 1-10 µM. Format: functional. The essentials: (§1)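 HeLa cells treated 24 h at 1 or 10 µM, then harvested, fixed and stained with propidium iodide. DNA content measured by flow cytometry and cells assigned to subG1 (apoptotic), G0/G1, S and G2/M. Compared with untreated and DMSO-only controls. Means of three independent experiments in triplicate; one-way ANOVA, p < 0.05.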
(Flow cytometry measures light scatter and fluorescence of single cells or particles in a stream.)

The subject of assay [2] is HeLa. Description: Cytotoxicity against human HeLa cells assessed as reduction in cell viability incubated for 72 hrs by resazurin assay. It is filed as functional, cell-based. The essentials:
(§2)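 Cells (CEM, HeLa, MCF7, BJ fibroblasts) exposed to compounds for 72 h, viability read by resazurin staining. Values are means ± SD from at least three independent experiments run in triplicate.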
In general terms: The colour change of resazurin is a common sign of viable cells or microbes.

Assay [3] has as its system HeLa. The experiment in a line: Downregulation of Src kinase activity in human HeLa cells assessed as decrease in Src kinase phosphorylation at Tyr416 residue at 1 uM incubated for 24 hrs by Western blotting analysis.
In assay [4] the test system is HeLa. The experiment in a line: Effect on Src kinase protein expression in human HeLa cells at 1 uM incubated for 24 hrs by western blot analysis. It is filed as functional, cell-based. Summed up: (§3)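 HeLa cells treated 24 h at 1 and 10 µM. Lysates resolved by SDS-PAGE and immunoblotted for PARP-1, caspase-7 zymogen and fragment, Mcl-1, Bcl-2, p53, phospho-Rb, total Rb, phospho-Src (Tyr416) and total Src. β-actin used as loading control. Compared with untreated controls; three repeats.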
(Immunoblotting shows a protein as a band on a membrane.)

In assay [5] the test system is HeLa. Description: Induction of apoptosis in human HeLa cells assessed as downregulation of Bcl2 protein expression at 1 to 10 uM incubated for 24 hrs by Western blotting analysis. It is filed as functional, cell-based. Particulars: dose 1-10 µM. Summed up:
as §3

Assay [6] deals with HeLa. Description: Downregulation of p53 protein expression in human HeLa cells at 1 to 10 uM incubated for 24 hrs by Western blotting analysis. To be noted: dose 1-10 µM. It is filed as functional, cell-based. Summed up:
as §3

In assay [7] the test system is HeLa. The experiment in a line: Induction of apoptosis in human HeLa cells assessed as reduction in Rb phosphorylation at 1 uM incubated for 24 hrs by Western blotting analysis. It is filed as functional, cell-based. Summed up:
as §3

The test system of the next assay is MCF7. Description: Cytotoxicity against human MCF7 cells assessed as reduction in cell viability incubated for 72 hrs by resazurin assay. It is filed as functional, cell-based. Particulars: MCF7, 72 h. Summed up: as §2
The next assay has as its system CCRF-CEM. Description: Cytotoxicity against human CEM cells assessed as reduction in cell viability incubated for 72 hrs by resazurin assay. It is filed as functional, cell-based. The essentials:
as §2

Assay [8] deals with HeLa. Description: Induction of apoptosis in human HeLa cells assessed as reduction in Rb level at 1 to 10 uM incubated for 24 hrs by Western blotting analysis. Particulars: dose 1-10 µM. Format: functional, cell-based. The essentials: as §3
Assay [9] relates to HeLa. Description: Induction of cell cycle arrest in human HeLa cells assessed as decrease in accumulation of cells at G0/G1 phase at 1 to 10 uM incubated for 24 hrs by PI staining based flow cytometry analysis relative to control. Format: functional. To be noted: dose 1-10 µM. The arrangement: scale not given: the % may be the effect or the level left. Summed up:
as §1

A further assay is filed under the species Sus scrofa. The experiment in a line: Inhibition of porcine kidney Na+/K+ ATPase at 50 uM assessed as enzyme residual activity using ATP as substrate incubated for 2 mins followed by substrate addition and measured after 6 mins (reference value: 100 +/-3.16%). It is filed as tissue-based. To be noted: time 8.0 min.
The subject of another assay is BJ. The experiment in a line: Cytotoxicity against human BJ cells assessed as reduction in cell viability incubated for 72 hrs by resazurin assay. Format: cell-based. Summed up: as §2
In assay [10] the test system is HeLa. Description: Induction of apoptosis in human HeLa cells assessed as increase in PARP-1 cleavage at 10 uM incubated for 24 hrs by Western blotting analysis. Format: functional, cell-based. The essentials:
as §3

Assay [11] has as its system HeLa. Description: Induction of cell cycle arrest in human HeLa cells assessed as increase in accumulation at G2/M phase at 10 uM incubated for 24 hrs by PI staining based flow cytometry analysis relative to control. Format: functional. Summed up: as §1
In assay [12] the test system is HeLa. Description: Induction of cell cycle arrest in human HeLa cells assessed as increase in accumulation at G2/M phase at 1 uM incubated for 24 hrs by PI staining based flow cytometry analysis relative to control. Format: functional. The essentials: as §1
Assay [13] has as its system HeLa. Description: Induction of cell cycle arrest in human HeLa cells assessed as increase in accumulation at subG1 phase at 1 to 10 uM incubated for 24 hrs by PI staining based flow cytometry analysis relative to control. Format: functional. Particulars: dose 1-10 µM. Summed up: as §1
Assay [14] has as its system HeLa. The experiment in a line: Induction of apoptosis in human HeLa cells assessed as fold increase in caspase 3/7 activity at 1 to 10 uM incubated for 24 hrs by fluorescence based assay relative to control. It is filed as functional. Particulars: dose 1-10 µM.
Assay [15] has as its system HeLa. Description: Induction of apoptosis in human HeLa cells assessed as downregulation of Mcl1 protein expression at 1 to 10 uM incubated for 24 hrs by Western blotting analysis. It is filed as functional, cell-based. Particulars: dose 1-10 µM. Summed up: as §3
For assay [16], the system named is HeLa. The experiment in a line: Induction of apoptosis in human HeLa cells assessed as increase in caspase 7 fragmentation at 1 to 10 uM incubated for 24 hrs by Western blotting analysis. Particulars: dose 1-10 µM. It is filed as functional, cell-based. The essentials:
as §3

For assay [17], the system named is HeLa. The experiment in a line: Induction of apoptosis in human HeLa cells assessed as reduction in Rb phosphorylation at 1 to 10 uM incubated for 24 hrs by Western blotting analysis. It is filed as functional, cell-based. Particulars: dose 1-10 µM. The essentials:
as §3

Assay [18] concerns HeLa. Description: Induction of apoptosis in human HeLa cells assessed as downregulation of Bcl2 protein expression at 1 uM incubated for 24 hrs by Western blotting analysis. Format: functional, cell-based. Summed up:
as §3

As to `C[C@]12CC[C@H](O)C[C@H]1CC[C@@H]1[C@@H]2CC[C@]2(C)[C@@H](c3ccoc3)[C@@H](O)C[C@]12O`, the result with HeLa [1], in the assay with HeLa [5], in the assay on HeLa [8], in the assay with HeLa [10], with HeLa [11] and in the assay on HeLa [12] was Active. Also, the result in the assay with HeLa [15] and with HeLa [16] was Active. The pIC50 is 4.84 in the assay on HeLa [2], 4.97 in the assay on MCF7, 5.44 with CCRF-CEM and 5.72 in the assay with BJ. In addition, the inhibition result in the assay on HeLa [3] and in the assay on HeLa [6] was “Active” in each case. The outcome in the assay with HeLa [4] and in the assay with HeLa [7] was inactive. The Activity in the assay with HeLa [9] came out at 4.4%; in the assay filed under Sus scrofa it was 7.9%. Further, the “fold change (FC)” value in the assay with HeLa [13] and in the assay on HeLa [14] was 2 each time.

With `CC(=O)O[C@H]1CC[C@@]2(C)[C@H](CC[C@@H]3[C@@H]2CC[C@]2(C)[C@@H](c4ccoc4)[C@@H](OC(C)=O)C[C@]32O)C1`, the pIC50 was 4.37 with HeLa [2], 4.69 with MCF7, 4.85 in the assay on CCRF-CEM and 5.21 with BJ. Further, in the assay listed under Sus scrofa, the Activity stood at 79.9%.

On to `CO[C@H]1C[C@H](O[C@H]2CC[C@@]3(C)[C@H](CC[C@@H]4[C@@H]3CC[C@]3(C)[C@@H](C5=CC(=O)OC5)[C@@H](OC(C)=O)C[C@]43O)C2)O[C@@H](C)[C@@H]1O`, for which the Activity in the assay filed under Sus scrofa came to 59.2%.

On to `CC(C)(C)[Si](C)(C)O[C@H]1CC[C@@]2(C)[C@H](CC[C@@H]3[C@@H]2CC[C@]2(C)[C@@H](c4ccoc4)[C@@H](O)C[C@]32O)C1`, for which the pIC50 was 4.57 with HeLa [2], 4.71 in the assay with MCF7, 5.00 with CCRF-CEM and 5.24 in the assay on BJ. The Activity in the assay listed under Sus scrofa stood at 15.1%.

Turning to `CC(=O)O[C@H]1C[C@]2(O)[C@@H]3CC[C@@H]4C[C@@H](O[Si](C)(C)C(C)(C)C)CC[C@]4(C)[C@H]3CC[C@]2(C)[C@H]1c1ccoc1`, the pIC50 with HeLa [2], in the assay on MCF7, with CCRF-CEM and in the assay with BJ was less than 4.30 throughout. In the assay filed under Sus scrofa, the Activity turned out to be 69.1%.

For the molecule `CC(=O)O[C@H]1CC[C@@]2(C)[C@H](CC[C@@H]3[C@@H]2CC[C@]2(C)[C@@H](C4=CC(=O)OC4)[C@@H](OC(C)=O)C[C@]32O)C1` [GITOXIGENIN DIACETATE], the result in the assay on HeLa [1], with HeLa [8], with HeLa [10], with HeLa [17], with HeLa [15] and with HeLa [16] was Active. In the assay on HeLa [18], the result was Active. For the same molecule, the pIC50 in the assay with HeLa [2] is 5.96; with MCF7, 5.77; with CCRF-CEM it was 6.40; in the assay with BJ, 6.70. Besides, the inhibition result in the assay on HeLa [3] and in the assay on HeLa [6] was “Active” throughout. Besides, the outcome in the assay with HeLa [4] was inactive. Further, the Activity with HeLa [9] turned out to be 4.4%; in the assay listed under Sus scrofa, 101%; in the assay with HeLa [11] it was 11.9%; in the assay with HeLa [12], 13.1%. The “fold change (FC)” value in the assay on HeLa [13] and with HeLa [14] was 2 each time.

Consider `CC(=O)O[C@H]1C[C@]2(O)[C@@H]3CC[C@@H]4C[C@@H](O[Si](C)(C)C(C)(C)C)CC[C@]4(C)[C@H]3CC[C@]2(C)[C@H]1C1=CC(=O)OC1`, for which the pIC50 in the assay on HeLa [2] is 4.47; with MCF7, 4.69; in the assay on CCRF-CEM, 4.76; in the assay with BJ, 4.97. The Activity in the assay listed under Sus scrofa came out at 79.3%.

Regarding `C[C@]12CC[C@H](O)C[C@H]1CC[C@@H]1[C@@H]2CC[C@]2(C)[C@@H](c3ccoc3)[C@@H](O)[C@H]3O[C@]132`, the pIC50 in the assay on HeLa [2], in the assay with MCF7, with CCRF-CEM and in the assay with BJ was less than 4.30 in each case. Moreover, the Activity in the assay filed under Sus scrofa worked out at 75.5%.

`CC(=O)O[C@H]1C[C@]2(O)[C@@H]3CC[C@@H]4C[C@@H](O)CC[C@]4(C)[C@H]3CC[C@]2(C)[C@H]1c1ccoc1`: the pIC50 with HeLa [2] was 4.85; with MCF7 it was 4.79; with CCRF-CEM, 5.03; in the assay with BJ it was 5.40. In the assay listed under Sus scrofa, the Activity is 42.4%.

For the molecule `CC(C)(C)[Si](C)(C)O[C@H]1CC[C@@]2(C)[C@H](CC[C@@H]3[C@@H]2CC[C@]2(C)[C@@H](c4ccoc4)[C@@H](O)[C@H]4O[C@]342)C1`, the pIC50 in the assay on HeLa [2] was 4.49; in the assay with MCF7 it was 4.85; in the assay on CCRF-CEM, 4.46; in the assay on BJ it was 4.79. In the assay filed under Sus scrofa, the Activity amounted to 74.4%.

Regarding `CC(=O)O[C@H]1C[C@@]23O[C@@H]4OC(=O)C=C4[C@@H]1[C@@]2(C)CC[C@H]1[C@H]3CC[C@@H]2C[C@@H](O)CC[C@@]21C`, the pIC50 in the assay with HeLa [2], with MCF7, in the assay on CCRF-CEM and with BJ was less than 4.30 each time. The Activity in the assay listed under Sus scrofa was determined as 83.9%.

On to `CC(=O)O[C@H]1C[C@]2(O)[C@@H]3CC[C@@H]4C[C@@H](O)CC[C@]4(C)[C@H]3CC[C@]2(C)[C@H]1C1=CC(=O)OC1`, for which, in the assay on HeLa [6], the inhibition entry is “Active”. In addition, the outcome with HeLa [8], with HeLa [10], in the assay with HeLa [17] and with HeLa [16] was Active. The Activity was determined as 4.4% with HeLa [9] and 64.8% in the assay filed under Sus scrofa. Moreover, the “fold change (FC)” value in the assay on HeLa [14] stood at 2.
